According to ChEMBL document CHEMBL4251587, “Synthesis and antimicrobial activity of amino acid and peptide derivatives of mycophenolic acid” (2018):
≈ marks a conversion by molar mass, not a printed value. Calls of active or inactive are those of the source. The calls are words filed in the database; no cut-off is given here. Non-standard residues stand in square brackets, D forms with d. Residues, ends and D or L forms follow the SMILES beside them. *: point of attachment. Mycophenolyl = COc1c(C)c2c(c(O)c1C/C=C(\C)CCC(=O)*)C(=O)OC2; Arg(NO2) = N=C(NCCC[CH](N)C(=O)O)N[N+](=O)[O-]; βAla = NCCC(=O)O

What was measured:
Format in all cases: functional
[1] = tested on: Acinetobacter baumannii; assay: Antibacterial activity against Acinetobacter baumannii ATCC 17978 after 18 to 20 hrs by spectrophotometry based microdilution method
[2] = tested on: Staphylococcus aureus; assay: Antibacterial activity against methicillin-sensitive Staphylococcus aureus ATCC 25923 after 18 to 20 hrs by spectrophotometry based microdilution method
Outline: (§1)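 Broth microdilution in MHB II following EUCAST. Log-phase cultures diluted 1:1000, then 50-fold in saline to McFarland 0.5, giving 10^4 cells/ml per well. Compounds (stock in 6% DMSO) twofold serially diluted. Incubation 35 ± 1 °C, 18–20 h. OD600 plus visual read; MIC50/MIC90 = 50%/90% growth arrest. Resazurin (0.015%, 37 °C, 2 h, dark) confirmation. 3 replicates, 3 independent experiments.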

[3] = tested on: Escherichia coli; assay: Antibacterial activity against Escherichia coli ATCC 8739 at 375 uM after 18 to 20 hrs by spectrophotometry based microdilution method relative to untreated control; conditions: ATCC 8739, ATCC 8739, read-out: GI
Outline: (§2)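 Growth inhibition at a single compound concentration in the EUCAST broth microdilution setup: Mueller Hinton Broth II, 104 cells/ml from log-phase culture, compound stock in 6% DMSO. After 35 ± 1 °C for 18–20 h, OD600 was compared with the untreated growth control. ">" marks 10–50% inhibition and ">>" marks under 10% inhibition. 3 replicates, 3 independent experiments.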

[4] = tested on: Pseudomonas aeruginosa; assay: Antibacterial activity against Pseudomonas aeruginosa ATCC 27853 after 18 to 20 hrs by spectrophotometry based microdilution method
Outline: (§3)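 Broth microdilution in Mueller Hinton Broth II following EUCAST. Log-phase cultures were diluted to McFarland 0.5, and 104 cells/ml went into 2-fold serial dilutions of compound (stock in 6% DMSO). Incubation was 35 ± 1 °C for 18–20 h, read at OD600 and visually. MIC50 and MIC90 were taken as the concentrations giving 50% and 90% growth arrest. Resazurin (0.015%, 2 h, 37 °C, dark) confirmed the result. 3 replicates in 3 independent experiments.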

[5] = tested on: Escherichia coli; assay: Antibacterial activity against Escherichia coli ATCC 8739 after 18 to 20 hrs by spectrophotometry based microdilution method; outline: as §3
[6] = tested on: Klebsiella pneumoniae; assay: Antibacterial activity against ESBL positive Klebsiella pneumoniae ATCC 700603 after 18 to 20 hrs by spectrophotometry based microdilution method; outline: as §3
[7] = tested on: Staphylococcus aureus; assay: Antibacterial activity against methicillin-resistant Staphylococcus aureus ATCC 43300 after 18 to 20 hrs by spectrophotometry based microdilution method; outline: as §1
[8] = tested on: Pseudomonas aeruginosa; assay: Antibacterial activity against Pseudomonas aeruginosa ATCC 27853 assessed as inhibition of bacterial growth at 1500 uM after 18 to 20 hrs by spectrophotometry based microdilution method relative to untreated control; conditions: read-out: GI; outline: as §2
[9] = tested on: Staphylococcus aureus; assay: Antibacterial activity against methicillin-sensitive Staphylococcus aureus ATCC 25923 assessed as inhibition of bacterial growth at 187.5 uM after 18 to 20 hrs by spectrophotometry based microdilution method relative to untreated control; conditions: read-out: GI; outline: as §2
[10] = tested on: Escherichia coli; assay: Antibacterial activity against Escherichia coli ATCC 8739 at 750 uM after 18 to 20 hrs by spectrophotometry based microdilution method relative to untreated control; conditions: ATCC 8739, ATCC 8739, read-out: GI; outline: as §2
[11] = tested on: Escherichia coli; assay: Antibacterial activity against Escherichia coli ATCC 8739 assessed as inhibition of bacterial growth at 1500 uM after 18 to 20 hrs by spectrophotometry based microdilution method relative to untreated control; conditions: ATCC 8739, ATCC 8739, read-out: GI; outline: as §2
[12] = tested on: Klebsiella pneumoniae; assay: Antibacterial activity against ESBL positive Klebsiella pneumoniae ATCC 700603 assessed as inhibition of bacterial growth at 375 uM after 18 to 20 hrs by spectrophotometry based microdilution method relative to untreated control; conditions: read-out: GI; outline: as §2

SMILES | MIC50 [1] | MIC50 [2] | MIC50 [4] | MIC50 [5] | MIC50 [6] | MIC50 [7] | inhibition of growth at 1500 µM [8] | further results
CC[C@H](C)[C@H](NC(=O)CC/C(C)=C/Cc1c(O)c2c(c(C)c1OC)COC2=O)C(=O)O | inactive | inactive | – | – | – | – | – | inhibition of growth at 375 µM [3]: 10 to 50%
COC(=O)C[C@H](NC(=O)CC/C(C)=C/Cc1c(O)c2c(c(C)c1OC)COC2=O)C(=O)OC | 256 mg/L (≈ 552 µM) | 32 mg/L (≈ 69 µM) | inactive | 256 mg/L (≈ 552 µM) | 256 mg/L (≈ 552 µM) | 32 mg/L (≈ 69 µM) | – | –
COc1c(C)c2c(c(O)c1C/C=C(\C)CCC(=O)O)C(=O)OC2 [MYCOPHENOLIC ACID] | 128 mg/L (≈ 400 µM) | – | – | – | 128 mg/L (≈ 400 µM) | 750 mg/L (≈ 2340 µM) | 10 to 50% | MIC90 [5]: 750 mg/L (≈ 2340 µM); inhibition of growth at 187.5 µM [9]: 10 to 50%
COc1c(C)c2c(c(O)c1C/C=C(\C)CCC(=O)N[C@@H](CCCNC(=N)N[N+](=O)[O-])C(=O)O)C(=O)OC2 | – | inactive | inactive | – | inactive | inactive | – | inhibition of growth at 750 µM [10]: 10 to 50%
COC(=O)[C@H](NC(=O)CC/C(C)=C/Cc1c(O)c2c(c(C)c1OC)COC2=O)C(C)O (stereo partly specified) | – | inactive | – | – | inactive | inactive | 10 to 50% | inhibition of growth at 1500 µM [11]: 10 to 50%
COC(=O)C(NC(=O)CC/C(C)=C/Cc1c(O)c2c(c(C)c1OC)COC2=O)C(=O)OC | 256 mg/L (≈ 570 µM) | 256 mg/L (≈ 570 µM) | inactive | 256 mg/L (≈ 570 µM) | 128 mg/L (≈ 285 µM) | 256 mg/L (≈ 570 µM) | – | –
CCC(C)[C@H](NC(=O)CC/C(C)=C/Cc1c(O)c2c(c(C)c1OC)COC2=O)C(=O)OC (stereo partly specified) | 256 mg/L (≈ 572 µM) | 16 mg/L (≈ 35.8 µM) | inactive | 256 mg/L (≈ 572 µM) | 256 mg/L (≈ 572 µM) | 256 mg/L (≈ 572 µM) | – | –
COC(=O)[C@@H](NC(=O)CC/C(C)=C/Cc1c(O)c2c(c(C)c1OC)COC2=O)C(C)O (stereo partly specified) | 256 mg/L (≈ 588 µM) | 8 mg/L (≈ 18.4 µM) | inactive | 256 mg/L (≈ 588 µM) | 256 mg/L (≈ 588 µM) | 32 mg/L (≈ 73.5 µM) | – | –
COC(=O)C(NC(=O)C(CCCCNC(=O)CN)NC(=O)C1CCCN1C(=O)C(CCCNC(=N)N[N+](=O)[O-])NC(=O)CC/C(C)=C/Cc1c(O)c2c(c(C)c1OC)COC2=O)C(C)O (stereo unspecified) (Mycophenolyl-[Arg(NO2)]PK(Gly)T-OMe; configuration not given here) | 128 mg/L (≈ 139 µM) | 64 mg/L (≈ 69.6 µM) | inactive | 256 mg/L (≈ 279 µM) | 16 mg/L (≈ 17.4 µM) | 64 mg/L (≈ 69.6 µM) | – | –
COC(=O)[C@H](CCCNC(=N)N[N+](=O)[O-])NC(=O)CC/C(C)=C/Cc1c(O)c2c(c(C)c1OC)COC2=O | 128 mg/L (≈ 239 µM) | 32 mg/L (≈ 59.8 µM) | inactive | 256 mg/L (≈ 478 µM) | 64 mg/L (≈ 120 µM) | 64 mg/L (≈ 120 µM) | – | –
COC(=O)[C@@H](CCCNC(=N)N[N+](=O)[O-])NC(=O)CC/C(C)=C/Cc1c(O)c2c(c(C)c1OC)COC2=O | – | inactive | – | – | inactive | inactive | – | –
COC(=O)C(NC(=O)C(CCCCNC(=O)CCN)NC(=O)C1CCCN1C(=O)C(CCCNC(=N)N[N+](=O)[O-])NC(=O)CC/C(C)=C/Cc1c(O)c2c(c(C)c1OC)COC2=O)C(C)O (stereo unspecified) (Mycophenolyl-[Arg(NO2)]PK(βAla)T-OMe; configuration not given here) | 128 mg/L (≈ 137 µM) | 32 mg/L (≈ 34.3 µM) | inactive | 256 mg/L (≈ 274 µM) | 32 mg/L (≈ 34.3 µM) | 32 mg/L (≈ 34.3 µM) | – | –
COc1c(C)c2c(c(O)c1C/C=C(\C)CCC(=O)N[C@H](CCCNC(=N)N[N+](=O)[O-])C(=O)O)C(=O)OC2 | – | inactive | – | – | inactive | inactive | 10 to 50% | inhibition of growth at 1500 µM [11]: 10 to 50%
NC[C@H]1O[C@H](O[C@H]2[C@H](O)[C@@H](O[C@H]3O[C@H](CO)[C@@H](O)[C@H](N)[C@H]3O)[C@H](N)C[C@@H]2N)[C@H](O)[C@@H](O)[C@@H]1O [KANAMYCIN] | inactive | – | 1500 mg/L (≈ 3100 µM) | – | inactive | – | – | MIC90 [5]: 15.6 mg/L (≈ 32.2 µM); MIC90 [7]: 125 mg/L (≈ 258 µM); MIC90 [2]: 7.8 mg/L (≈ 16.1 µM)
COc1c(C)c2c(c(O)c1C/C=C(\C)CCC(=O)N[C@@H](CC(=O)O)C(=O)O)C(=O)OC2 | – | inactive | – | – | inactive | inactive | 10 to 50% | inhibition of growth at 750 µM [10]: 10 to 50%
COc1c(C)c2c(c(O)c1C/C=C(\C)CCC(=O)N[C@H](C(=O)O)[C@@H](C)O)C(=O)OC2 | – | inactive | – | – | – | inactive | 10 to 50% | inhibition of growth at 750 µM [10]: 10 to 50%; inhibition of growth at 375 µM [12]: 10 to 50%
CC1(C)S[C@@H]2[C@H](NC(=O)[C@H](N)c3ccccc3)C(=O)N2[C@H]1C(=O)O [AMPICILLIN] | – | – | – | – | – | – | – | MIC90 [4]: 256 mg/L (≈ 733 µM); MIC90 [1]: 2 mg/L (≈ 5.72 µM); MIC90 [5]: 8 mg/L (≈ 22.9 µM); MIC90 [6]: 128 mg/L (≈ 366 µM); MIC90 [7]: 128 mg/L (≈ 366 µM); MIC90 [2]: 0.125 mg/L (≈ 0.358 µM)
COc1c(C)c2c(c(O)c1C/C=C(\C)CCC(=O)N[C@@H](C(=O)O)[C@@H](C)O)C(=O)OC2 | – | inactive | – | – | inactive | inactive | 10 to 50% | inhibition of growth at 1500 µM [11]: 10 to 50%
